Reference: ChEMBL document CHEMBL1759918, “2-Substituted 5,6-dimethyl-3-phenylsulfonyl-pyrazolo[1,5-a]pyrimidines: new series of highly potent and specific serotonin 5-HT6 receptor antagonists” (Eur J Med Chem, 2011)
Activity calls are given as the source filed them. The rule behind the calls is not given here.

Columns and labels:
[1] = biological target: T1, 5-hydroxytryptamine receptor 6 (Homo sapiens, UniProt P50406); test: Antagonist activity at human recombinant 5HT6 receptor expressed in HEK293 cells assessed as inhibition of serotonin-induced cAMP production after 2 hrs; type: functional, cell-based
Outline: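 Tetracycline-induced (1 ug/mL, day before) T-Rex HEK cells expressing 5-HT6R, EDTA-harvested, in HBSS/5 mM HEPES pH 7.4/0.05% BSA with IBMX; ~4000 cells/well. Compound premixed with serotonin (final 10 nM, 0.32% DMSO), 2 h; cAMP by LANCE kit. Duplicates; 4-parameter IC50; Ki = IC50/(1+[Ag]/EC50), serotonin EC50 measured on same plates.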

[2] = biological target: T1, 5-hydroxytryptamine receptor 6; test: Displacement of [3H]lysergic acid diethylamide from human recombinant 5HT6 receptor
Homo sapiens = species on record: Homo sapiens; test: Ratio of Ki for human recombinant 5HT6 receptor to Ki for human recombinant 5HT2B receptor
HEK293 = test: Ratio of IC50 for human recombinant 5HT6 receptor expressed in human HEK293 cells to IC50 for human recombinant 5HT2B receptor expressed in human HEK293 cells; type: cell-based
Outline: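 5-HT6 arm: tetracycline-induced (1 ug/mL, day before) T-Rex 5-HT6R-HEK cells, ~4000 cells/well in HBSS/5 mM HEPES pH 7.4/0.05% BSA, 500 µM IBMX final; compound with 10 nM serotonin, 2 h; cAMP by LANCE TR-FRET. 5-HT2B arm: Fura-2-loaded 5-HT2BR-HEK cells in cuvette, 340/380 nm excitation, 510 nm emission, response to 5 µM α-methylserotonin. IC50 from 4-parameter fits, duplicates.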

[3] = biological target: Voltage-gated inwardly rectifying potassium channel KCNH2 (Homo sapiens, UniProt Q12809); test: Antagonist activity at human ERG by patch clamp method; type: functional
[4] = biological target: 5-hydroxytryptamine receptor 1A (Homo sapiens) (UniProt P08908); test: Binding affinity to 5HT1A receptor at 10 uM by radioligand binding assay
Outline: (§1)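 Outsourced competitive radioligand displacement against target-specific labelled ligands, using the contractor's own protocol for each target. Single test concentration; duplicates, mean ± SD.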

[5] = biological target: 5-hydroxytryptamine receptor 1B (Homo sapiens) (UniProt P28222); test: Binding affinity to 5HT1B receptor at 10 uM by radioligand binding assay; outline: as §1
[6] = biological target: 5-hydroxytryptamine receptor 2C (Homo sapiens) (UniProt P28335); test: Binding affinity to 5HT2C receptor at 10 uM by radioligand binding assay; outline: as §1
[7] = biological target: 5-hydroxytryptamine receptor 3A (Homo sapiens) (UniProt P46098); test: Binding affinity to 5HT3 receptor at 10 uM by radioligand binding assay; outline: as §1
[8] = biological target: Alpha-1A adrenergic receptor (Homo sapiens) (UniProt P35348); test: Binding affinity to Adrenergic alpha1A receptor at 10 uM by radioligand binding assay; outline: as §1
[9] = biological target: Alpha-1B adrenergic receptor (Homo sapiens) (UniProt P35368); test: Binding affinity to Adrenergic Alpha-1B receptor at 10 uM by radioligand binding assay; outline: as §1
[10] = biological target: Alpha-1D adrenergic receptor (Homo sapiens) (UniProt P25100); test: Binding affinity to Adrenergic Alpha-1D receptor at 10 uM by radioligand binding assay; outline: as §1
[11] = Binding affinity to sigma2 receptor at 10 uM by radioligand binding assay
Outline: (§2)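 Panel screen of 56 targets (GPCRs, ion channels, transporters) run by a contract lab under its own protocols; each target scored by competition of a single 10 µM compound concentration with its target-specific radioligand, given as percent displacement; duplicates, mean ± SD.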

[12] = biological target: Adenosine receptor A1 (Homo sapiens) (UniProt P30542); test: Binding affinity to Adenosinergic A1 receptor at 10 uM by radioligand binding assay; outline: as §1
[13] = biological target: Adenosine receptor A2a (Homo sapiens) (UniProt P29274); test: Binding affinity to Adenosinergic A2A receptor at 10 uM by radioligand binding assay; outline: as §1
[14] = biological target: Muscarinic acetylcholine receptor M1 (Homo sapiens) (UniProt P11229); test: Binding affinity to Muscarinic M1 receptor at 10 uM by radioligand binding assay; outline: as §1
[15] = biological target: Muscarinic acetylcholine receptor M2 (Homo sapiens) (UniProt P08172); test: Binding affinity to Muscarinic M2 receptor at 10 uM by radioligand binding assay; outline: as §1
[16] = biological target: Muscarinic acetylcholine receptor M3 (Homo sapiens) (UniProt P20309); test: Binding affinity to Muscarinic M3 receptor at 10 uM by radioligand binding assay; outline: as §1
[17] = biological target: Substance-P receptor (Homo sapiens) (UniProt P25103); test: Binding affinity to tachykinin NK1 receptor at 10 uM by radioligand binding assay; outline: as §2
[18] = biological target: Neuropeptide Y receptor type 1 (Homo sapiens) (UniProt P25929); test: Binding affinity to Neuropeptide Y Y1 receptor at 10 uM by radioligand binding assay; outline: as §1
[19] = biological target: Neuropeptide Y receptor type 2 (Homo sapiens) (UniProt P49146); test: Binding affinity to Neuropeptide Y Y2 receptor at 10 uM by radioligand binding assay; outline: as §1
[20] = Binding affinity to Nicotinic receptor at 10 uM by radioligand binding assay; outline: as §1
[21] = biological target: Sodium-dependent noradrenaline transporter (Homo sapiens) (UniProt P23975); test: Binding affinity to norepinephrine transporter at 10 uM by radioligand binding assay; outline: as §2
[22] = biological target: Sodium-dependent dopamine transporter (Homo sapiens) (UniProt Q01959); test: Binding affinity to Dopamine transporter at 10 uM by radioligand binding assay; outline: as §1
[23] = Binding affinity to GABA transporter at 10 uM by radioligand binding assay; outline: as §1
[24] = biological target: Sodium-dependent serotonin transporter (Homo sapiens) (UniProt P31645); test: Binding affinity to Serotonin transporter at 10 uM by radioligand binding assay; outline: as §2
[25] = biological target: Sodium- and chloride-dependent glycine transporter 2 (Homo sapiens) (UniProt Q9Y345); test: Binding affinity to Glycine transporter at 10 uM by radioligand binding assay; outline: as §1
[26] = biological target: Alpha-2A adrenergic receptor (Homo sapiens) (UniProt P08913); test: Binding affinity to Adrenergic alpha2A receptor at 10 uM by radioligand binding assay; outline: as §1
[27] = biological target: D(1A) dopamine receptor (Homo sapiens) (UniProt P21728); test: Binding affinity to Dopaminergic D1 receptor at 10 uM by radioligand binding assay; outline: as §1
[28] = biological target: D(2) dopamine receptor (Homo sapiens) (UniProt P14416); test: Binding affinity to Dopaminergic D2L receptor at 10 uM by radioligand binding assay; outline: as §1
[29] = biological target: D(3) dopamine receptor (Homo sapiens) (UniProt P35462); test: Binding affinity to Dopaminergic D3 receptor at 10 uM by radioligand binding assay; outline: as §1
[30] = Binding affinity to Dopaminergic D4.2 receptor at 10 uM by radioligand binding assay; outline: as §1
[31] = biological target: D(4) dopamine receptor (Homo sapiens) (UniProt P21917); test: Binding affinity to Dopaminergic D4.4 receptor at 10 uM by radioligand binding assay; outline: as §1
[32] = Binding affinity to Dopaminergic D4.7 receptor at 10 uM by radioligand binding assay; outline: as §1
[33] = biological target: Histamine H1 receptor (Homo sapiens) (UniProt P35367); test: Binding affinity to Histaminergic H1 receptor at 10 uM by radioligand binding assay; outline: as §1
[34] = biological target: Histamine H2 receptor (Homo sapiens) (UniProt P25021); test: Binding affinity to Histaminergic H2 receptor at 10 uM by radioligand binding assay; outline: as §1
[35] = biological target: Histamine H3 receptor (Homo sapiens) (UniProt Q9Y5N1); test: Binding affinity to Histaminergic H3 receptor at 10 uM by radioligand binding assay; outline: as §1
[36] = Binding affinity to imidazoline I2 receptor at 10 uM by radioligand binding assay; outline: as §2
[37] = biological target: Sigma non-opioid intracellular receptor 1 (Homo sapiens) (UniProt Q99720); test: Binding affinity to sigma 1 receptor at 10 uM by radioligand binding assay; outline: as §2
[38] = Binding affinity to L-type calcium channel bezothiazepine binding site at 10 uM by radioligand binding assay; outline: as §1
[39] = Binding affinity to L-type calcium channel dihydropyridine binding site at 10 uM by radioligand binding assay; outline: as §1
[40] = Binding affinity to N-type calcium channel at 10 uM by radioligand binding assay; outline: as §1
[41] = Binding affinity to Potassium channel at 10 uM by radioligand binding assay; outline: as §2
[42] = Binding affinity to Sodium channel at 10 uM by radioligand binding assay; outline: as §2
[43] = biological target: Death-associated protein kinase 1 (Homo sapiens) (UniProt P53355); test: Binding affinity to DAPK1 at 10 uM by radioligand binding assay; outline: as §1
[44] = biological target: Death-associated protein kinase 2 (Homo sapiens) (UniProt Q9UIK4); test: Binding affinity to DAPK2 at 10 uM by radioligand binding assay; outline: as §1
[45] = biological target: Death-associated protein kinase 3 (Homo sapiens) (UniProt O43293); test: Binding affinity to DAPK3 at 10 uM by radioligand binding assay; outline: as §1
[46] = biological target: Mitogen-activated protein kinase 8 (Homo sapiens) (UniProt P45983); test: Binding affinity to MAPK8 at 10 uM by radioligand binding assay; outline: as §1
[47] = biological target: Mitogen-activated protein kinase 10 (Homo sapiens) (UniProt P53779); test: Binding affinity to MAPK10 at 10 uM by radioligand binding assay; outline: as §1
[48] = Binding affinity to AMPA receptor at 10 uM by radioligand binding assay; outline: as §1
[49] = Binding affinity to Kainate receptor at 10 uM by radioligand binding assay; outline: as §1
[50] = Binding affinity to NMDA receptor glycine binding site at 10 uM by radioligand binding assay; outline: as §1
[51] = Binding affinity to NMDA receptor phencyclidine binding site at 10 uM by radioligand binding assay; outline: as §1
[52] = Binding affinity to GABAB receptor at 10 uM by radioligand binding assay; outline: as §1
[53] = Binding affinity to GABAA receptor flunitrazepam binding site at 10 uM by radioligand binding assay; outline: as §1
[54] = Binding affinity to GABAA receptor Ro-15-1788 binding site at 10 uM by radioligand binding assay; outline: as §1
[55] = biological target: D(2) dopamine receptor (Homo sapiens) (UniProt P14416); test: Binding affinity to Dopaminergic D2S receptor at 10 uM by radioligand binding assay; outline: as §1
[56] = biological target: Cyclin-dependent kinase 5 (Homo sapiens) (UniProt Q00535); test: Binding affinity to CDK5 at 10 uM by radioligand binding assay; outline: as §1

T1 sequence (P50406 whole entry): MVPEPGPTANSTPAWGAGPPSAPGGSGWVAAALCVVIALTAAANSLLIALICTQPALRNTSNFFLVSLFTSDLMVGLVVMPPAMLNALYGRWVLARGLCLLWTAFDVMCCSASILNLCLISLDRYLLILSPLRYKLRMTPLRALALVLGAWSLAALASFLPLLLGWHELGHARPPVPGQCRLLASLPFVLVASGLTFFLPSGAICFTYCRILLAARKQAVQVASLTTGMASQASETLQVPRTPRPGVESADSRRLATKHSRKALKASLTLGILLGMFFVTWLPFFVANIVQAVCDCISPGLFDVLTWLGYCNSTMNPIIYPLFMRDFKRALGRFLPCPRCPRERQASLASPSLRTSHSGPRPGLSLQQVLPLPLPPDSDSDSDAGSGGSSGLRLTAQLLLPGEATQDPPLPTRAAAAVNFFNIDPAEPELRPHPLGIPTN
Sequence of D(2) dopamine receptor (Homo sapiens) (P14416 whole entry): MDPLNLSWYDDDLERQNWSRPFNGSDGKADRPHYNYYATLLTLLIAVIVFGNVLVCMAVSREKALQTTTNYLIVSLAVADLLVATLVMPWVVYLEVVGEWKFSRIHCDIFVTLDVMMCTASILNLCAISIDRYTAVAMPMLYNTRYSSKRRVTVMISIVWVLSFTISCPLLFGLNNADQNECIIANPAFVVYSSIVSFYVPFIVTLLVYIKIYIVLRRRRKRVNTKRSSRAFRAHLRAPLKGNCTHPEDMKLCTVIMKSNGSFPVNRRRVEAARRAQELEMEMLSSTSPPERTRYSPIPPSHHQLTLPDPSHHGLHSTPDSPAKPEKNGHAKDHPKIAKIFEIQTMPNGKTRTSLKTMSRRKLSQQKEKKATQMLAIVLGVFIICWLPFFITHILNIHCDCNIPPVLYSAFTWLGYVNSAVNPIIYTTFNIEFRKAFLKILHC
Sequence of Sigma non-opioid intracellular receptor 1 (Homo sapiens) (Q99720 whole entry): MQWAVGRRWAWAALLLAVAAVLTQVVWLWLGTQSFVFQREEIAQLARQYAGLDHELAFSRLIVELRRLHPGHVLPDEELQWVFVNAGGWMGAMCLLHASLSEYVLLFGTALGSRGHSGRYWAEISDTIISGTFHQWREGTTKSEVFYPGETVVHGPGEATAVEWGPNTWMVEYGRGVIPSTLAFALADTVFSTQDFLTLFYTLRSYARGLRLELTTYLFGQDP
Sequence of Alpha-1B adrenergic receptor (Homo sapiens) (P35368 whole entry): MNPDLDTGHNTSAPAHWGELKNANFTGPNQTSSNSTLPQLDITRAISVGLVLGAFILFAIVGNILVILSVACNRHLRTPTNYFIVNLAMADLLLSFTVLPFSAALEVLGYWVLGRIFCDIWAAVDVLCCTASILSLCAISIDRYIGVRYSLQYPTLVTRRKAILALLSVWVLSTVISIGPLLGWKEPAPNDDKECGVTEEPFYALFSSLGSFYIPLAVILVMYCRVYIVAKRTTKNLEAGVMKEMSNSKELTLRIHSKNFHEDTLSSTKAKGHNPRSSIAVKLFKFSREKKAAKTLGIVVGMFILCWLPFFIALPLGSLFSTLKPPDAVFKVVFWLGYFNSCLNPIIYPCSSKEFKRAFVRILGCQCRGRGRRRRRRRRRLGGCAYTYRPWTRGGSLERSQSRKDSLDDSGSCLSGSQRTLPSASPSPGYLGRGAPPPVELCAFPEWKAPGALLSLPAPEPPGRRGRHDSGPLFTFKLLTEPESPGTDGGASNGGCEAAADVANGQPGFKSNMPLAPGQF
Sequence of Voltage-gated inwardly rectifying potassium channel KCNH2 (Q12809 whole entry): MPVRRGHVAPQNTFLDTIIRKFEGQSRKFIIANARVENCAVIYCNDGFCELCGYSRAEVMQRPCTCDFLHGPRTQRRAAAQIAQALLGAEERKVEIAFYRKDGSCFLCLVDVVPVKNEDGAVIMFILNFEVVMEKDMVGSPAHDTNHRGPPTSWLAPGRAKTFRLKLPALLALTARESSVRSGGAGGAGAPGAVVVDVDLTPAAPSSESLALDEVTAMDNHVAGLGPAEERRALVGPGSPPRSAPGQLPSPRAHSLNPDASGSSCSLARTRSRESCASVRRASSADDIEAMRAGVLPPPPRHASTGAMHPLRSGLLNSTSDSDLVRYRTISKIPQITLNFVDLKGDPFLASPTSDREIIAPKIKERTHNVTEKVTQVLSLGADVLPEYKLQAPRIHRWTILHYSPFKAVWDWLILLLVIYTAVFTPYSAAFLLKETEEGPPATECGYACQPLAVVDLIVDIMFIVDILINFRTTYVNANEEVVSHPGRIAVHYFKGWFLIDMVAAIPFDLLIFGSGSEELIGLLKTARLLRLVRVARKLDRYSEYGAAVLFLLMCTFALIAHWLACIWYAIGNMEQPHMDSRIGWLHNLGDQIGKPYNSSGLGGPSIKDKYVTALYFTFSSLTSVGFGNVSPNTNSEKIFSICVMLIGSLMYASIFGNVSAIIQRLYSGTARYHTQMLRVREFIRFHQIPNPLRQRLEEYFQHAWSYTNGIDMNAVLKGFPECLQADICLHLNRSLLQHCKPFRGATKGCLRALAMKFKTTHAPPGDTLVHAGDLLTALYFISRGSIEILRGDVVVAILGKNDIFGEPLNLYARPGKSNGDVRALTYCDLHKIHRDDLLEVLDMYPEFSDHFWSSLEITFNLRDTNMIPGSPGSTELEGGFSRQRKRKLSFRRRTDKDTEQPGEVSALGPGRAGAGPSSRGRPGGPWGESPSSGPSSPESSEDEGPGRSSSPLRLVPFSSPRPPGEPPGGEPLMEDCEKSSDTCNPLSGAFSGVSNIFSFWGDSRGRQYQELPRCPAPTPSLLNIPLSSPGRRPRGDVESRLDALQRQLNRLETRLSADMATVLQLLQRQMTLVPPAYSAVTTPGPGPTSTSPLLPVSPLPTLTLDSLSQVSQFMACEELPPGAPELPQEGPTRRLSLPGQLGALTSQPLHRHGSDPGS
Sequence of Sodium- and chloride-dependent glycine transporter 2 (Homo sapiens) (Q9Y345 whole entry): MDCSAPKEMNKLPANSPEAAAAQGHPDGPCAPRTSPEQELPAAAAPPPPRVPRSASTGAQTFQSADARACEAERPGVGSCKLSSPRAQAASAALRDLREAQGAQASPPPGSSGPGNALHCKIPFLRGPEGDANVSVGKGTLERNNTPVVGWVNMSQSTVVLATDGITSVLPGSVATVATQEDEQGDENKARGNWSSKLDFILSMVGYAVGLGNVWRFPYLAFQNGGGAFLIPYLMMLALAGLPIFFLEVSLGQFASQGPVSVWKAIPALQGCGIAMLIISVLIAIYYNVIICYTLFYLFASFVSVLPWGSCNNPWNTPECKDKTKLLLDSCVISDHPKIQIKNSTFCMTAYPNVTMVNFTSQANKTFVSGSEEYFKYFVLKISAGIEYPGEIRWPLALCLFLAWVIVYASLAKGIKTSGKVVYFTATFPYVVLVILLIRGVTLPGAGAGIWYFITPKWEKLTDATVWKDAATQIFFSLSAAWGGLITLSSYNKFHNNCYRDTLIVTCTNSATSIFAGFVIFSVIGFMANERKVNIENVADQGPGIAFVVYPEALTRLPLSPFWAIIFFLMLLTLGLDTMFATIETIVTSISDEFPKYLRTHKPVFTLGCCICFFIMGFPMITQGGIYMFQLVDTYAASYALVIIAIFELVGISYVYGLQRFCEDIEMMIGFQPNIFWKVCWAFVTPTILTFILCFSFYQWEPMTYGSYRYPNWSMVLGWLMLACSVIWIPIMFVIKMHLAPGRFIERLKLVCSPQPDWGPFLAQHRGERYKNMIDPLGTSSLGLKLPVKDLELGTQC
Sequence of 5-hydroxytryptamine receptor 1A (Homo sapiens) (P08908 whole entry): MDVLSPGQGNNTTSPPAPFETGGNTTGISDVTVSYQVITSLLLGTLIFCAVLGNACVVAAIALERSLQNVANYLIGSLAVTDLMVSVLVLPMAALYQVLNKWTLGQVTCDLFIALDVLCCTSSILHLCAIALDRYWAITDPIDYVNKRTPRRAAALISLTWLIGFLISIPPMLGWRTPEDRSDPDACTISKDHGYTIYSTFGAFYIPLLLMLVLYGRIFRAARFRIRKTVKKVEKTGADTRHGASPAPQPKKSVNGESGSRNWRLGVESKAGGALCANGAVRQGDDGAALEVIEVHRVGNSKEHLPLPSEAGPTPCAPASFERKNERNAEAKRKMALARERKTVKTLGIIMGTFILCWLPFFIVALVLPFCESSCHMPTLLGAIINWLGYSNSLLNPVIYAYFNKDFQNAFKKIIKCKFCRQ
Sequence of Muscarinic acetylcholine receptor M3 (Homo sapiens) (P20309 whole entry, looked up): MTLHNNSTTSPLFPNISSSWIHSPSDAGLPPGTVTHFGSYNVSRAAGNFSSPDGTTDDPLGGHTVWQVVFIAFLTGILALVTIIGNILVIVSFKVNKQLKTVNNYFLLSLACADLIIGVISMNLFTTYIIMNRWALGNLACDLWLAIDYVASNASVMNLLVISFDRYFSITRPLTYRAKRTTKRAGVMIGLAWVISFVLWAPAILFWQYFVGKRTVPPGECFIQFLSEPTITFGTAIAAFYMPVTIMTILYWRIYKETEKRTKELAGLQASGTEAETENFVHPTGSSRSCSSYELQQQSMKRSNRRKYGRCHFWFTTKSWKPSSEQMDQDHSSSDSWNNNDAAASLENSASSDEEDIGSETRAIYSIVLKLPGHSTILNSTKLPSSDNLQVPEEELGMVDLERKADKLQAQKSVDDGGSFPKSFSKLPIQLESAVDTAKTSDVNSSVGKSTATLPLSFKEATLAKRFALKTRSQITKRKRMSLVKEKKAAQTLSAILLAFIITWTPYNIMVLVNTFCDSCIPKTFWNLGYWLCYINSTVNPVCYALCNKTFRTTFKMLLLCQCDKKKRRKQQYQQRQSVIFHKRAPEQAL
Sequence of Neuropeptide Y receptor type 2 (Homo sapiens) (P49146 whole entry): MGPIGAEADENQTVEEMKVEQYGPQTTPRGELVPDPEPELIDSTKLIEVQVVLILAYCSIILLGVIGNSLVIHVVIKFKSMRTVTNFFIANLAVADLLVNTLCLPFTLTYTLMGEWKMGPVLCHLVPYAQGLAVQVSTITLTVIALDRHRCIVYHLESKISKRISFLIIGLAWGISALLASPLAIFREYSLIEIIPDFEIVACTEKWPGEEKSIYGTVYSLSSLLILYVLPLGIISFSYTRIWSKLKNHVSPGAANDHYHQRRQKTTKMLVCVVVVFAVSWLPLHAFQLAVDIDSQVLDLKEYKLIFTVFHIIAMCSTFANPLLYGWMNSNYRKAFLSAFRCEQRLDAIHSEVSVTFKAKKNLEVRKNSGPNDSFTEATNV

SMILES: Cc1cc(C)n2nc(NCCN(C)C)c(S(=O)(=O)c3ccccc3)c2n1
- Ki [1]: 2600 nM

SMILES: Cc1cc(C)n2nc(OCCO)c(S(=O)(=O)c3ccccc3)c2n1
- Ki [1]: 283 nM
- Ki [2]: 22.2 nM

SMILES: Cc1cc(C)n2nc(OCCN(C)C)c(S(=O)(=O)c3ccccc3)c2n1
- Ki [1]: 2200 nM

SMILES: Cc1cc(C)n2nc([S+](C)[O-])c(S(=O)(=O)c3ccccc3)c2n1 (stereo not given)
- Ki [1]: 2960 nM

SMILES: Cc1cc(C)n2nc(N(C)CCN(C)C)c(S(=O)(=O)c3ccccc3)c2n1
- Ki [1]: 489 nM

SMILES: Cc1cc(C)n2nc(C)c(S(=O)(=O)c3ccccc3)c2n1
- Ki [1]: 88.8 nM

SMILES: Cc1cc(C)n2nc(N3CCNCC3)c(S(=O)(=O)c3ccccc3)c2n1
- Ki [1]: 1380 nM

SMILES: CSc1nn2c(C)cc(C)nc2c1S(=O)(=O)c1ccccc1
- Ki [2]: 2 nM

SMILES: Cc1cc(C)n2nc(NCCCN(C)C)c(S(=O)(=O)c3ccccc3)c2n1
- Ki [1]: 764 nM

SMILES: CNc1nn2c(C)cc(C)nc2c1S(=O)(=O)c1ccccc1
- Ki [2]: 0.2 nM
- Ratio (Homo sapiens): 5000
- Ratio (HEK293): 1000
- IC50 [3]: > 30000 nM
- Activity [4]: inactive
- Activity [5]: inactive
- Activity [6]: inactive
- Activity [7]: inactive
- Activity [8]: inactive
- Activity [9]: inactive
- Activity [10]: inactive
- Activity [11]: inactive
- Activity [12]: inactive
- Activity [13]: inactive
- Activity [14]: inactive
- Activity [15]: inactive
- Activity [16]: inactive
- Activity [17]: inactive
- Activity [18]: inactive
- Activity [19]: inactive
- Activity [20]: inactive
- Activity [21]: inactive
- Activity [22]: inactive
- Activity [23]: inactive
- Activity [24]: inactive
- Activity [25]: inactive
- Activity [26]: inactive
- Activity [27]: inactive
- Activity [28]: inactive
- Activity [29]: inactive
- Activity [30]: inactive
- Activity [31]: inactive
- Activity [32]: inactive
- Activity [33]: inactive
- Activity [34]: inactive
- Activity [35]: inactive
- Activity [36]: inactive
- Activity [37]: inactive
- Activity [38]: inactive
- Activity [39]: inactive
- Activity [40]: inactive
- Activity [41]: inactive
- Activity [42]: inactive
- Activity [43]: inactive
- Activity [44]: inactive
- Activity [45]: inactive
- Activity [46]: inactive
- Activity [47]: inactive
- Activity [48]: inactive
- Activity [49]: inactive
- Activity [50]: inactive
- Activity [51]: inactive
- Activity [52]: inactive
- Activity [53]: inactive
- Activity [54]: inactive
- Activity [55]: inactive
- Activity [56]: inactive

SMILES: Cc1cc(C)n2nc(N(C)C)c(S(=O)(=O)c3ccccc3)c2n1
- Ki [1]: 14.5 nM

SMILES: CCSc1nn2c(C)cc(C)nc2c1S(=O)(=O)c1ccccc1
- Ki [1]: 1.91 nM

SMILES: Cc1cc(C)n2ncc(S(=O)(=O)c3ccccc3)c2n1
- Ki [1]: 561 nM
